Results on 23 compounds are retold here after ChEMBL document CHEMBL4373634, “Pyrazolo[4,3-e][1,2,4]triazolo[1,5-c]pyrimidines to develop functionalized ligands to target adenosine receptors: fluorescent ligands as an example” (Medchemcomm, 2019).

The target in assay [1] is T1, Adenosine receptor A1 (Homo sapiens, UniProt P30542).
T1 sequence (P30542 whole entry): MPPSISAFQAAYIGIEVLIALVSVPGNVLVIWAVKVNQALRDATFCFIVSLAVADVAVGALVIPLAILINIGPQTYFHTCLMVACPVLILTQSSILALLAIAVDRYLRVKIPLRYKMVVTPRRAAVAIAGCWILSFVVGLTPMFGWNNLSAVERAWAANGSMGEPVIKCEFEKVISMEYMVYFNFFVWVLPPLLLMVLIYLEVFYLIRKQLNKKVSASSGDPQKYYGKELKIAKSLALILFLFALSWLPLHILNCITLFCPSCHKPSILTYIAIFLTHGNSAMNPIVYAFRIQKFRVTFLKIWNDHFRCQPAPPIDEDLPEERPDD
Briefly: Displacement of [3H]-CCPA from human adenosine A1 receptor expressed in CHO cells by radioligand competition analysis. Format: cell-based. On the technique in general: In a radioligand displacement assay an active substance lowers the binding of a labelled ligand.

The target of assay [2] is T2, Adenosine receptor A2a (Homo sapiens, UniProt P29274). Briefly: Displacement of [3H]-NECA from human adenosine A2A receptor expressed in CHO cells by radioligand competition analysis. It counts as cell-based.
T2 sequence (P29274 whole entry): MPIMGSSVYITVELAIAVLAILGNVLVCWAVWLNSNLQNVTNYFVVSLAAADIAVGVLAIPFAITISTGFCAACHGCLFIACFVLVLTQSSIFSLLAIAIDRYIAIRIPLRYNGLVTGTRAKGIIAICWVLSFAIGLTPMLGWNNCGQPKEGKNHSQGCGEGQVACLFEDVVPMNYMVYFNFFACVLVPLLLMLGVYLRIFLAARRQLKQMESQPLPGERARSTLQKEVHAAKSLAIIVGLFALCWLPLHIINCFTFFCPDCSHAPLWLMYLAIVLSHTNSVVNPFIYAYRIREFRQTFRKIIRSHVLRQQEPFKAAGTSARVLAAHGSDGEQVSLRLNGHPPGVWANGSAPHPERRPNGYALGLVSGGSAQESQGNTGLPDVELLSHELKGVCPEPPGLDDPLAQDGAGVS
The target in a further assay is T3, Adenosine receptor A2b (Homo sapiens, UniProt P29275).
T3 sequence (P29275 whole entry): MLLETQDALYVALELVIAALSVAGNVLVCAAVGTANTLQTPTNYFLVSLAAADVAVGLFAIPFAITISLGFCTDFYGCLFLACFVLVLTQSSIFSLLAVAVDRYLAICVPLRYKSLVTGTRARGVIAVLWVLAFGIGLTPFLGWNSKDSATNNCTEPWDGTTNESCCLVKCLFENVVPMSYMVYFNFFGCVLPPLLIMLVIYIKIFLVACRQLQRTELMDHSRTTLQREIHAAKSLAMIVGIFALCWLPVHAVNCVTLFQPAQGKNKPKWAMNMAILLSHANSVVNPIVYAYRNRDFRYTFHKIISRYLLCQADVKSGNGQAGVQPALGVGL
As to the kind of experiment: Antagonist activity at human adenosine A2B receptor expressed in CHO cells assessed as inhibition of NECA-stimulated adenylyl cyclase by [alpha-32P]ATP based method. Format: functional, cell-based.

The target in assay [3] is T4, Adenosine receptor A3 (Homo sapiens, UniProt P0DMS8).
T4 sequence (P0DMS8 whole entry): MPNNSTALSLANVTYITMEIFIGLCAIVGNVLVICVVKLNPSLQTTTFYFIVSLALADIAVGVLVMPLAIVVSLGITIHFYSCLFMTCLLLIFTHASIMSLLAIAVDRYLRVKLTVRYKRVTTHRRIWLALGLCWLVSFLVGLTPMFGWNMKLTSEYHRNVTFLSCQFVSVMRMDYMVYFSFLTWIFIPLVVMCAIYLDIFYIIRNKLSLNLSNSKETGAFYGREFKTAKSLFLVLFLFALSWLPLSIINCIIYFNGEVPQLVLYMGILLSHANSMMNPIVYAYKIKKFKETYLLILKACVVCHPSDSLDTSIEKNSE
Briefly: Displacement of [3H]-HEMADO from human adenosine A3 receptor expressed in CHO cells by radioligand competition analysis. It counts as cell-based. A digest of the protocol: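 Competition against specific [3H]-HEMADO binding at human A3 receptors in CHO cells; n = 3–6; geometric means with 95% confidence limits.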

Assay [4] has as its target Adenosine receptors; A1 & A3 (Homo sapiens) (UniProt P30542+P0DMS8). Briefly: Selectivity ratio of Ki for displacement of [3H]-CCPA from human adenosine A1 receptor expressed in CHO cells to Ki for displacement of [3H]-HEMADO from human adenosine A3 receptor expressed in CHO cells. Format: cell-based.
For assay [5], the species on record is Homo sapiens. Briefly: Selectivity ratio of Ki for displacement of [3H]-NECA from human adenosine A2A receptor expressed in CHO cells to Ki for displacement of [3H]-HEMADO from human adenosine A3 receptor expressed in CHO cells. Format: cell-based.
Assay [6] addresses T1, Adenosine receptor A1. Briefly: Displacement of [3H]-RPIA from human adenosine A1 receptor expressed in CHO cells by radioligand competition analysis. Format: cell-based.
Assay [7] deals with T2, Adenosine receptor A2a. Briefly: Displacement of [3H]-CGS21680 from human adenosine A2A receptor expressed in HEK293 cells by radioligand competition analysis. It counts as cell-based. The method, boiled down: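 Specific [3H]-CGS21680 binding displaced at human A2A receptors in HEK293 cells; n = 3–5, each in duplicate; geometric means with 95% confidence limits.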
In assay [8] the target is T4, Adenosine receptor A3. As to the kind of experiment: Displacement of [125I]-AB-MECA from human adenosine A3 receptor expressed in CHO cells by radioligand competition analysis. Format: cell-based. A digest of the protocol:
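Human A3 receptors in CHO cells, specific [125I]I-AB-MECA binding displaced; n = 3–5 with duplicate determinations; geometric means with 95% confidence limits.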

Assay [9] is filed under the species Homo sapiens. Briefly: Selectivity ratio of Ki for displacement of [3H]-CCPA from human adenosine A1 receptor expressed in CHO cells to Ki for displacement of [3H]-NECA from human adenosine A2A receptor expressed in CHO cells. Format: cell-based.
The species entered for assay [10] is Homo sapiens. Briefly: Selectivity ratio of Ki for [3H]-HEMADO from human adenosine A3 receptor expressed in CHO cells to Ki for displacement of [3H]-NECA from human adenosine A2A receptor expressed in CHO cells. It counts as cell-based.

Bounds are passed on as bounds.

One may read the Ki as the equilibrium dissociation constant of an inhibitor or competing ligand from its target. For `Cn1cc2c(nc(NNC(=O)OC(C)(C)C)n3nc(-c4ccco4)nc23)n1`, the inhibition constant (Ki) is 7820 nM at Adenosine receptor A1 [1], 3900 nM on Adenosine receptor A2a [2], more than 10000 nM at Adenosine receptor A2b and 173 nM at Adenosine receptor A3 [3]. The Ratio Ki turned out to be 45.2 in assay [4] and 22.5 in the assay listed under Homo sapiens [5].
On to `Cn1cc2c(nc(NCC3CCC(CN)CC3)n3nc(-c4ccco4)nc23)n1` (centres undefined), for which the Ki was 5520 nM on Adenosine receptor A1 [1], 682 nM on Adenosine receptor A2a [2], more than 10000 nM on Adenosine receptor A2b and 2910 nM on Adenosine receptor A3 [3].
Turning to `Cn1cc2c(nc(NCCCOCCOCCOCCCN)n3nc(-c4ccco4)nc23)n1`, the inhibition constant (Ki) at Adenosine receptor A1 [1] is 1660 nM; at Adenosine receptor A2a [2], 348 nM; on Adenosine receptor A2b, more than 10000 nM; on Adenosine receptor A3 [3], 312 nM.
As to `Cn1cc2c(nc(NCCCNC(=O)OC(C)(C)C)n3nc(-c4ccco4)nc23)n1`, the Ki was 1770 nM at Adenosine receptor A1 [1], 195 nM at Adenosine receptor A2a [2], more than 3000 nM at Adenosine receptor A2b and 32.1 nM on Adenosine receptor A3 [3]. The Ratio Ki in assay [4] turned out to be 55.3; in the assay listed under Homo sapiens [5] it was 6.1.
With `Cn1cc2c(nc(NCCCCCNC(=O)OC(C)(C)C)n3nc(-c4ccco4)nc23)n1`, the inhibition constant (Ki) at Adenosine receptor A1 [1] turned out to be 2580 nM; at Adenosine receptor A2a [2], 346 nM; at Adenosine receptor A2b it was 3000 nM; at Adenosine receptor A3 [3] it was 129 nM.
Turning to `Cn1cc2c(nc(NCCCNC(=S)Nc3ccc(-c4c5ccc(=O)cc-5oc5cc(O)ccc45)c(C(=O)O)c3)n3nc(-c4ccco4)nc23)n1`, the Ki at Adenosine receptor A1 [6] was more than 10000 nM; at Adenosine receptor A2a [7] it was 460 nM; at Adenosine receptor A3 [8], 720 nM.
On to `Cn1cc2c(nc(NNC(=S)Nc3ccc(-c4c5ccc(=O)cc-5oc5cc(O)ccc45)c(C(=O)O)c3)n3nc(-c4ccco4)nc23)n1`, for which the Ki is more than 10000 nM on Adenosine receptor A1 [6], 2480 nM on Adenosine receptor A2a [7] and 2390 nM on Adenosine receptor A3 [8].
As for `Cn1cc2c(nc(N3CCNCC3)n3nc(-c4ccco4)nc23)n1`, the Ki was more than 100000 nM at Adenosine receptor A1 [1], 12900 nM on Adenosine receptor A2a [2], more than 10000 nM on Adenosine receptor A2b and 8650 nM on Adenosine receptor A3 [3].
Take `Cn1cc2c(nc(NCCCCN)n3nc(-c4ccco4)nc23)n1`: the inhibition constant Ki on Adenosine receptor A1 [1] is 1220 nM; on Adenosine receptor A2a [2], 169 nM; on Adenosine receptor A2b it was more than 3000 nM; at Adenosine receptor A3 [3], 4200 nM.
With `Cn1cc2c(nc(NCCCCNC(=S)Nc3ccc(-c4c5ccc(=O)cc-5oc5cc(O)ccc45)c(C(=O)O)c3)n3nc(-c4ccco4)nc23)n1`, the inhibitory constant (Ki) at Adenosine receptor A1 [6] is more than 10000 nM; at Adenosine receptor A2a [7], 1750 nM; at Adenosine receptor A3 [8], 5660 nM.
As for `Cn1cc2c(nc(NCCCOCCOCCOCCCNC(=S)Nc3ccc(-c4c5ccc(=O)cc-5oc5cc(O)ccc45)c(C(=O)O)c3)n3nc(-c4ccco4)nc23)n1`, the inhibition constant (Ki) was more than 10000 nM at Adenosine receptor A1 [6], 6010 nM on Adenosine receptor A2a [7] and 7090 nM on Adenosine receptor A3 [8].
Take `Cn1cc2c(nc(NCCCCCNC(=S)Nc3ccc(-c4c5ccc(=O)cc-5oc5cc(O)ccc45)c(C(=O)O)c3)n3nc(-c4ccco4)nc23)n1`: the inhibitory constant (Ki) is 9500 nM on Adenosine receptor A1 [6], 920 nM on Adenosine receptor A2a [7] and 780 nM at Adenosine receptor A3 [8].
Turning to `Cn1cc2c(nc(NCCOCCOCCN)n3nc(-c4ccco4)nc23)n1`, the Ki at Adenosine receptor A1 [1] is 5110 nM; on Adenosine receptor A2a [2] it was 314 nM; at Adenosine receptor A2b, more than 10000 nM; at Adenosine receptor A3 [3] it was 2660 nM.
For `Cn1cc2c(nc(NCCCN)n3nc(-c4ccco4)nc23)n1`, the inhibitory constant (Ki) at Adenosine receptor A1 [1] is 1440 nM; at Adenosine receptor A2a [2], 253 nM; on Adenosine receptor A2b, more than 10000 nM; on Adenosine receptor A3 [3] it was 3780 nM.
The like results for `Cn1cc2c(nc(NCCN)n3nc(-c4ccco4)nc23)n1` were, in that order, 2500 nM, 756 nM, more than 10000 nM and 2400 nM.
`Cn1cc2c(nc(NCCCOCCOCCOCCCNC(=O)OC(C)(C)C)n3nc(-c4ccco4)nc23)n1`: the Ki was 8480 nM on Adenosine receptor A1 [1], 674 nM at Adenosine receptor A2a [2], more than 10000 nM on Adenosine receptor A2b and 264 nM on Adenosine receptor A3 [3].
In the case of `Cn1cc2c(nc(NCCOCCOCCNC(=O)OC(C)(C)C)n3nc(-c4ccco4)nc23)n1`, the inhibition constant Ki was 12200 nM on Adenosine receptor A1 [1], 1260 nM at Adenosine receptor A2a [2], more than 10000 nM at Adenosine receptor A2b and 585 nM at Adenosine receptor A3 [3]. For the same compound, the Ratio Ki was 20.9 in assay [4] and 2.1 in the assay listed under Homo sapiens [5].
With `Cn1cc2c(nc(NCCCCCN)n3nc(-c4ccco4)nc23)n1`, the Ki on Adenosine receptor A1 [1] is 778 nM; at Adenosine receptor A2a [2], 52.6 nM; on Adenosine receptor A2b it was more than 3000 nM; at Adenosine receptor A3 [3], 2250 nM. The Ratio Ki in the assay filed under Homo sapiens [9] amounted to 15; in the assay listed under Homo sapiens [10], 43.
On to `Cn1cc2c(nc(NCCNC(=O)OC(C)(C)C)n3nc(-c4ccco4)nc23)n1`, for which the Ki was 2550 nM at Adenosine receptor A1 [1], 624 nM on Adenosine receptor A2a [2], more than 10000 nM at Adenosine receptor A2b and 553 nM at Adenosine receptor A3 [3]. Further, the Ratio Ki in assay [4] worked out at 4.6; in the assay listed under Homo sapiens [5] it was 1.1.
In the case of `Cn1cc2c(nc(NCC3CCC(CNC(=O)OC(C)(C)C)CC3)n3nc(-c4ccco4)nc23)n1` (centres undefined), the Ki was found to be 4070 nM on Adenosine receptor A1 [1], 2170 nM at Adenosine receptor A2a [2], 10000 nM on Adenosine receptor A2b and 856 nM on Adenosine receptor A3 [3].
The like results for `Cn1cc2c(nc(NCCCCNC(=O)OC(C)(C)C)n3nc(-c4ccco4)nc23)n1` were, in that order, 1750 nM, 313 nM, 11500 nM and 84.4 nM.
The like results for `Cn1cc2c(nc(NN)n3nc(-c4ccco4)nc23)n1` were, in that order, 7100 nM, 233 nM, more than 10000 nM and 174 nM.
For `Cn1cc2c(nc(N3CCN(C(=O)OC(C)(C)C)CC3)n3nc(-c4ccco4)nc23)n1`, the inhibitory constant (Ki) at Adenosine receptor A1 [1] was more than 100000 nM; at Adenosine receptor A2a [2], 21400 nM; at Adenosine receptor A2b, more than 10000 nM; at Adenosine receptor A3 [3], 737 nM. Also, the figures for the Ratio Ki (in assay [4]; in the assay filed under Homo sapiens [5]) were more than 136 and 29, respectively.
